Source: PubChem BioAssay
SKN-1 inh = inhibitors of C. elegans SKN-1; 360,000 tested, 0.49% active; inhibition, % at 21.8 µM; C. elegans VP596 Pgst-4::GFP/RFP ratio, acrylamide-induced, 24 h;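 active = interference check ratio from 0.5 to 1.5 plus GFP to RFP signal ratio inhibition reaching or exceeding a fixed threshold, cut at about 30% in these data, passing the limit was not always enough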
MsrA inhibitor = inhibitors of bovine MsrA; purified bovine MsrA, absorbance read-out; inhibition, % at 15.5 µM; 360,000 tested, 0.75% active;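 note: 0% = vehicle wells with enzyme and 100% = reference inhibitor wells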
DAGLB inh = blocks human DAGLB lipase activity | 340,000 tested, 0.059% active | inhibition, % at 5.17 µM | AID 504411 | HEK293T DAGLB membrane lysate, EnzChek fluorogenic substrate; in the data active = inhibition above about 34%;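 note: 0% = enzyme with vehicle and 100% = wells lacking enzyme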
Target sequence (Q8NCG7 whole entry, looked up): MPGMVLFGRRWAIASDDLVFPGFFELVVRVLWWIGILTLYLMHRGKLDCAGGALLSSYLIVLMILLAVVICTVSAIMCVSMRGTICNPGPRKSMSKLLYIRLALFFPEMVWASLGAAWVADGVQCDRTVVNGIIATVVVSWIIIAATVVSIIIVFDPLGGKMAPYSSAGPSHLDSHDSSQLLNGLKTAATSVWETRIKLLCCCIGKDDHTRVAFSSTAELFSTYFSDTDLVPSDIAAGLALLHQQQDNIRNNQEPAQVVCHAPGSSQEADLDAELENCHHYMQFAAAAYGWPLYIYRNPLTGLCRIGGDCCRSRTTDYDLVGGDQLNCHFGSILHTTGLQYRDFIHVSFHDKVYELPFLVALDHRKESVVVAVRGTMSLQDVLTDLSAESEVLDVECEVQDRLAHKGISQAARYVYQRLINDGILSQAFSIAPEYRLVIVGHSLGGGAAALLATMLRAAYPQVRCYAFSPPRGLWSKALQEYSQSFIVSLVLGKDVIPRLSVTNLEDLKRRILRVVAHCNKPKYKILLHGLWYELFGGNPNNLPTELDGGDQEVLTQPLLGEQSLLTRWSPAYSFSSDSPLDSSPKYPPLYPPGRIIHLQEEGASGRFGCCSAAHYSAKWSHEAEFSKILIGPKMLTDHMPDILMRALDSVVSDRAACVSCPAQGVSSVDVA
MIN6 prolif = MIN6 beta-cell proliferation induction; MIN6 cells proliferation, ATPlite luminescence, 48 h; cells starved in 0.2% serum; 100% = growth in 10% serum; proliferation, % at 10 µM; 330,000 tested, 0.29% active;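 active = compounds whose signal lies at least 3.5 SD above the mean of all wells on their plate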;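 note: 0% = DMSO-treated cells in low-serum medium and 100% = 10% serum control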
bovine MsrA act = bovine methionine sulfoxide reductase A activation | purified bovine MsrA, absorbance read-out | activation, % at 10.6 µM | 360,000 tested, 0.3% active | AID 602163; in the data active = activation above about 7.5%;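 note: 0% = vehicle and 100% = reference activator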
MT1-MMP act inh = MT1-MMP (human) activation inhibition; P50281; HT1080 RFP-PRO-GFP cells, GFP/RFP ratio fluorescence, overnight; percent of plate control window, DMSO zero; GFP/RFP ratio change, % at 20 µM; 360,000 tested, 0.061% active; AID 651647;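 active = GFP/RFP ratio change of at least 30% with cell ATP level not reduced by more than half and red fluorescence within 50% of control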
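Assay system – RFP-PRO-GFP reporter HT1080 cells · Compound dosing – single dose of 20 µM compound, 1% DMSO final · Incubation – overnight compound exposure at 37 °C · Measure – GFP/RFP fluorescence ratio · Benchmarks – DMSO wells and RFP-L50D-GFP cells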
MT1-MMP conf = validation of inhibitors of human MT1-MMP activation | HT1080 RFP-PRO-GFP cells, GFP and RFP fluorescence ratio, overnight | 200 tested, 10% active | shares compounds with MT1-MMP act inh | AID 652235 | inhibition, % at 20 µM;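 active = inhibition of at least 50% in the primary cell screen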
MsrA inh confirm = confirmation of bovine MsrA inhibitors | shares compounds with MsrA inhibitor | purified bovine MsrA, absorbance read-out | inhibition, % at 15.5 µM | 2,300 tested, 41% active | AID 651822;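 note: coupled to thioredoxin reductase with NADPH and selenocystamine and DMSO as substrate; 0% = vehicle only and 100% = full effect of reference inhibitor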
Active calls of the source: *; . = not tested or not shown. In the library only some 1.8% were active in any assay of this set; here they are far more common. Cut-off read from the data, not from the text of the source, unless noted: active = inhibition above about 4.5%; inactive = the rest.

SMILES	SKN-1 inh	MsrA inhibitor	DAGLB inh	MIN6 prolif	bovine MsrA act	MT1-MMP act inh	MsrA inh confirm	others
CCc1nn(C(C)C(=O)NCCN2CCN(c3cccc(C)c3C)CC2)c(=O)c2cc3occc3n12 (stereo not drawn)	8	1	3	-5	0	1	.
Cc1ccc2nc(-c3ccco3)c(Cc3ccsc3)n2c1	.	1	.	.	.	.	.
COC(=O)Cn1ncn2cccc2c1=O	-5	0	-1	-2	0	2	.
CC(C)C(=O)OCC(=O)Nc1ccc(N=Nc2ccccc2)cc1	23	2	12	.	-5	13	.
CC1(C)CC(=O)C2=C(C1)Nc1ccccc1NC2c1cccnc1 (stereo not drawn)	1	5.4*	2	0	-13	3	4
COc1ccc2cc3cc(C(=O)NCc4ccccn4)oc3nc2c1	1	8.0*	-1	1	-5	11	5.6*
O=C(Nc1ccc(S(=O)(=O)Nc2ccccc2)cc1)C1COc2ccccc2O1 (stereo not drawn)	1	0	0	-3	0	31*	.	MT1-MMP conf=7
Cc1cc(NC(=O)C(C)SCC(=O)Nc2cc(C(F)(F)F)ccc2N2CCOCC2)no1 (stereo not drawn)	-1	0	-1	-3	-5	1	.
N#Cc1ccc(-c2nc3ccc(Br)cn3c2Cc2ccccc2C(F)(F)F)cc1	11	0	.	.	-4	0	.
CC(NC(=O)C(=O)N1CCOCC1)C(c1cccs1)N1CCN(c2ccccc2)CC1 (stereo not drawn)	-9	0	3	2	-6	-4	.
Cc1ccc(NC(=O)/C(C#N)=C/c2cn(CC(=O)NCc3ccco3)c3ccccc23)cc1C	1	1	28	-6	-2	-7	.
Cc1ccc(C2NC(=S)NC3=C2C(=O)CC(C)(C)C3)cc1 (stereo not drawn)	9	4.8*	1	0	5	5	1
CC(=NCc1cccnc1)C1=C(O)c2ccccc2C1=O	15	4.9*	0	0	-4	-1	3
Cc1nn(C)cc1/C=C/C(=O)c1cccs1	4	5.4*	1	-3	-4	6	4
COc1cc(-c2cc(=O)c3c(O)c(OC)c(OC)cc3o2)cc(OC)c1O	8	3	0	0	-1	31*	.	MT1-MMP conf=35
C#CCOc1ccccc1C(=O)NNc1ccc([N+](=O)[O-])cc1[N+](=O)[O-]	.	0	.	.	.	.	.
CCOC(CNc1c([N+](=O)[O-])c(=O)n(C)c(=O)n1C)OCC	7	1	-5	0	-1	-2	.
COc1ccccc1C(=O)NC(=S)/C=C1/N(C)c2ccccc2C1(C)C	75	0	27	0	-3	55*	.	MT1-MMP conf=31
Cc1nc2cc(-c3sccc3-n3cccc3)nn2c(C)c1C	7	8.2*	-10	-2	-11	-5	7.1*
CC(Nc1c([N+](=O)[O-])c(=O)oc2ccccc12)c1ccccc1 (stereo not drawn)	-3	25*	-1	-1	-11	-2	21*
C[C@H]1CN([C@@H](C)CO)C(=O)c2c(c3ccccc3n2C)-c2ccccc2CO[C@H]1CN(C)C(=O)Nc1cccc(F)c1	.	0	.	.	.	.	.
CCCCOC(=O)c1ccc(NC(=S)NC(=O)c2ccco2)cc1	4	-1	0	-7	-2	-1	.
COCC(=O)Nc1ccc(Br)cc1C	-6	0	-2	0	-2	0	.
Cc1ccc(-c2csc(NC(=S)NC(=O)/C=C/c3ccco3)n2)cc1	-12	0	-1	-4	-4	6	.
C[C@@H]1CN([C@H](C)CO)C(=O)CCCn2nncc2CO[C@@H]1CN(C)C(=O)c1cc(-c2ccccc2)on1	-8	1	1	.	-5	-2	.
SMILES	SKN-1 inh	MsrA inhibitor	DAGLB inh	MIN6 prolif	bovine MsrA act	MT1-MMP act inh	MsrA inh confirm	others
O=C(N/N=C1\CCS(=O)(=O)c2ccc(F)cc21)c1ccc(O)cc1	-9	2	2	1	-11	3	.
CSc1ccc(/C=C/C(=O)NC(=O)c2ccccc2O)cc1	12	6.0*	2	-5	-12	1	4.7*
CN1C2=CC=CC=CC2=[N+](C)C12C=CC(=[N+]([O-])[O-])C=C2[N+](=O)[O-] (stereo not drawn)	12	4	10	0	-9	39*	.	MT1-MMP conf=31
c1ccc(-c2onc3cc4c(cc23)OCCO4)cc1	20	5.1*	-6	-2	0	0	2
Fc1cccc(/C=N/Nc2cc(N3CCOCC3)ncn2)c1	1	4.9*	-5	-3	-3	-7	3
Cc1ccc(-c2cn3cccnc3n2)cc1	11	4	1	-4	-4	1	.
Cc1oc2c(C)c3oc(=O)c(CC(=O)N[C@@H](CCCNC(N)=O)C(=O)O)c(C)c3cc2c1C	22	4.9*	-1	-1	-1	8	2
COc1cc(OC)c(/C=N/NC(=O)c2ccc(NC(C)=O)cc2)cc1Br	-1	1	0	5	-3	-3	.
COc1cc(C=O)ccc1O	-4	6.2*	.	.	-8	0	3
CCCCCC(=O)N/N=C/c1ccc(N(C)C)cc1	2	4	2	0	-6	4	.
O=S(=O)(CS(=O)(=O)c1ccc(Br)cc1)c1ccc(Br)cc1	.	2	.	.	.	.	.
CCCCc1cc(=O)oc2cc(C)cc(OCC(=O)N3CCC(C(=O)O)(c4ccccc4)CC3)c12	-7	1	3	0	-5	1	.
Cc1cccc(N/C=C/C(=O)c2ccc(Cl)cc2)c1	27	2	-5	-3	-1	2	.
Cc1ccc(-c2nnc(Nc3ccc(C(=O)N(C)C)cc3)c3ccccc23)cc1S(=O)(=O)NCC1CCCO1 (stereo not drawn)	-3	4.7*	2	-3	-3	-3	3
O=C1NC(c2ccccc2)c2c(-c3ccccc3)n[nH]c21 (stereo not drawn)	.	1	.	.	.	.	.
COc1ccccc1/C=C/C=N/NC(=O)c1ccncc1	4	9.0*	0	1	-8	-1	5.0*
COc1cc(CCC(=O)OCC(=O)NCc2ccc(Cl)cc2)cc(OC)c1OC	4	0	-1	-1	-6	-3	.
Cc1ccccc1C1=C/C(=C(\SS/C(C(=O)c2ccc(OCC(=O)O)c(Cl)c2Cl)=C2\C=C(c3ccccc3C)SS2)C(=O)c2ccc(OCC(=O)O)c(Cl)c2Cl)SS1	-2	1	7	.	3	34*	.	MT1-MMP conf=41
